Compound activity from PubChem.
Sampled rows, rich in hits. Any-hit rate of the full collection: about 2.5%.
GASC-1 inh = blocks human GASC-1 demethylase activity; GST-JMJD2C(1-420) H3K9me3 demethylation, DELFIA europium; inhibition, % at 2.35 µM; actives 0.069% (n = 330,000); AID 2099;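 active means more than half of a compound's replicate wells show inhibition beyond 50%, single wells judged on their own value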;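 further: signal counts dimethyl H3K9 product captured on neutravidin plate; 0% = median of DMSO wells and 100% = 0.3 times that DMSO median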
Target sequence (Q9H3R0 1-420 limits assumed): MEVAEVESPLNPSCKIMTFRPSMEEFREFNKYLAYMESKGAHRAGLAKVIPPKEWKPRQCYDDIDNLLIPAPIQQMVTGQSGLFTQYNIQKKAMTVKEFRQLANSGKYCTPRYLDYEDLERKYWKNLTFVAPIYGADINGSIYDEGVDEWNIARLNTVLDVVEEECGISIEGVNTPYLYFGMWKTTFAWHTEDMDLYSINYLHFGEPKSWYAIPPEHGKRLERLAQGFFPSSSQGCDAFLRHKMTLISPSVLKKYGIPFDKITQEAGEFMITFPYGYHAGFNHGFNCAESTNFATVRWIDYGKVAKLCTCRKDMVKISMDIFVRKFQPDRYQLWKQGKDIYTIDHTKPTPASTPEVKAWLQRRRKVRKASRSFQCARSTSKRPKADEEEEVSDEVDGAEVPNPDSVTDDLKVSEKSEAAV
KLK7 zymogen act = proKLK7 (human) activation, primary screen; actives 0.9% (n = 370,000); AID 652039; activation, % at 7 µM; purified proKLK7, EDANS-DABCYL substrate fluorescence; 100% is mature enzyme control, 0% vehicle;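 active means activation above the mean of all tested compounds plus 3 SD, computed per campaign excluding outliers beyond control limits, cut at about 13% in these data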
Target sequence (P49862 whole entry, looked up): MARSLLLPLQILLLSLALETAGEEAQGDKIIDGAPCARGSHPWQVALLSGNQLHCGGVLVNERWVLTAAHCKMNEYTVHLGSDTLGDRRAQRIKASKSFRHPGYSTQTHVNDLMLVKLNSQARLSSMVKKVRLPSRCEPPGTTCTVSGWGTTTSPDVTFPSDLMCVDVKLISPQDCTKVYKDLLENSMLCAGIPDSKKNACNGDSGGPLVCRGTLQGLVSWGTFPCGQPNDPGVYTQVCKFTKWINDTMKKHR
ADAM17 inh = inhibits human ADAM17. actives 0.83% (n = 370,000). inhibition, % at 6.95 µM. P78536. recombinant ADAM17, EDANS/DABCYL FRET peptide cleavage;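 active means inhibition above the mean of compounds lying between control limits plus 3 SD, set per campaign, cut at about 8.5% in these data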;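 further: 0% = DMSO-only wells as the low control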
ADAM10 inh = ADAM10 inhibition, QFRET primary screen; recombinant ADAM10, EDANS/DABCYL FRET peptide cleavage, 3 h; inhibition, % at 7 µM; actives 0.62% (n = 370,000);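 active means inhibition above a per-campaign cutoff equal to the mean of compounds falling between control-based bounds plus 3 SD, cut at about 20% in these data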;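 further: 0% = DMSO wells while the 100% control is not disclosed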
NR2E3 ag-1 = activates human photoreceptor nuclear receptor NR2E3; GST-NR2E3/biotin-RetCOR TR-FRET, 1536-well; AID 2300; inhibition of corepressor binding, % at 4.78 µM; actives 0.12% (n = 320,000);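 active means percent inhibition above the cutoff of mean plus 3 SD of all tested compounds, set per screening campaign, cut at about 20% in these data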;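 further: 0% = DMSO wells and 100% = biotin wells as full block of FRET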
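System: GST-tagged NR2E3 plus biotinylated RetCOR corepressor; Buffer or medium: pH 7.5 Tris-based buffer; Probe or stimulus: RetCOR corepressor, biotinylated, 7 nM; Doses: compound at 4.8 µM, single dose; Schedule: 5 h incubation at 4 °C; Technique: time-resolved FRET; Evaluation: percent inhibition of TR-FRET ratio; Replication: one well per compound, singlicate testing.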
NR2E3 ag-2 = agonists of human NR2E3 nuclear receptor | Q9Y5X4 | CHO-S Gal4-NCOR/VP16-NR2E3 two-hybrid, luciferase | inhibition of corepressor binding, % at 3.98 µM | actives 0.35% (n = 360,000) | AID 602229;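 active means inhibition above the mean of all tested compounds plus 3 SD, cut at about 70% in these data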;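 further: 0% = DMSO with NR2E3 transfected cells and 100% = cells lacking NR2E3 construct; higher means lower luciferase signal from less NR2E3 corepressor binding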
KLK7 act conf = confirmation of human kallikrein-7 zymogen activators | shares compounds with KLK7 zymogen act | purified proKLK7, EDANS-DABCYL substrate fluorescence; scaled: vehicle 0, mature enzyme 100 | activation, % at 7 µM | actives 68% (n = 3,200);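 active means activation, as change over the incubation, above the mean of all tested compounds plus 3 SD, cut at about 13% in these data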
EDANS-DABCYL int = counter-screen for kallikrein-7 activators: EDANS-DABCYL optical interference; shares compounds with KLK7 zymogen act; EDANS-DABCYL substrate fluorescence interference, no enzyme, 4 h; solvent 0%, active enzyme control 100%; activation, % at 7 µM; actives 80% (n = 3,200); AID 686952;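 active means activation above the all-compound mean plus 3 SD, ignoring values outside control-based bounds, cut at about 4.8% in these data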;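 further: value is the 4 h activation minus the activation read at time zero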
EDANS interf = optically interferes with EDANS-DABCYL fluorescence, kallikrein-7 activator counter-screen; shares compounds with KLK7 zymogen act; EDANS-DABCYL peptide fluorescence interference, no enzyme; EC50, µM; actives 20% (n = 250); AID 720493;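 active means compounds that raise the fluorescence signal in this interference counterscreen, with EC50 at or below 10 µM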;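 further: intact quenched peptide substrate alone read at 355 nm excitation and 520 nm emission; signal is fluorescence gain from T0 to T4 after four hours at room temperature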
Active calls of the source: *; i = inactive; nt = no result given.

SMILES | GASC-1 inh | KLK7 zymogen act | ADAM17 inh | ADAM10 inh | NR2E3 ag-1 | NR2E3 ag-2 | KLK7 act conf | EDANS-DABCYL int | others
COc1ccc(NC(=O)c2sc3nc(C)cc(C)c3c2N)c(OC)c1 | 8.8 | 0.1 | -3.5 | -8.2 | 1.1 | -27.5 | nt | nt
COc1ccccc1CCC(=O)Nc1ccc2c(c1)c(=O)n(C)n2C | nt | 26.7* | i | i | nt | -17.2 | 16.0* | 17.1*
CC(=O)N(C(C)=O)c1ncnc2c1c(-c1ccc(Cl)cc1)nn2C(C)(C)C | 0.3 | 27.3* | -86.3 | -247.2 | 3.9 | -9.0 | 27.5* | 29.7*
CC(=O)Nc1ccc2nc(-c3cccs3)[nH]c2c1 | 2.3 | 16.1* | i | i | 3.5 | -30.5 | 35.9* | 27.6* | EDANS interf=8.23*
Cc1cc(=O)oc2cc(NS(=O)(=O)c3ccc(F)cc3)ccc12 | 15.9 | 79.4* | i | i | -2.5 | -9.1 | 64.8* | 74.6*
O=C(NCc1ccco1)c1ccc(F)c(S(=O)(=O)N2CCCCC2)c1 | 3.5 | -0.5 | -1.1 | 2.7 | 5.0 | -20.4 | nt | nt
CS(=O)(=O)N(CC(=O)N1CCOCC1)c1ccc2c(c1)OCO2 | 1.0 | 17.2* | 2.0 | 4.8 | 0.9 | -4.3 | 0.5 | -0.4
Nn1c(SCC(=O)NC2CCCCC2)nnc1-c1cc(-c2ccccc2)n[nH]1 | nt | 0.3 | 4.4 | 3.2 | nt | nt | nt | nt
COc1cccc(N2CC(=O)N(NC(=O)CSc3nc(C)cc(C)c3C#N)CC2=O)c1 | 1.1 | 71.0* | -31.2 | -107.1 | 1.1 | 6.7 | 42.4* | 45.2*
CCC(=O)Oc1c(C(=O)CC)cc2c(C)cc(=O)oc2c1C | 2.1 | 539.7* | -8.9 | -31.2 | -0.9 | -66.1 | 810.3* | 812.2*
O=C(Nc1cccc(O)c1)c1cccc(S(=O)(=O)N2CCCC2)c1 | -12.8 | 0.7 | -3.5 | -0.6 | -5.8 | -7.0 | nt | nt
CCCCOC(=O)Oc1ccc2c(=O)c(Oc3cccc(C)c3)coc2c1 | -1.5 | 43.0* | -128.0 | -432.4 | 3.1 | -46.1 | 84.6* | 65.5* | EDANS interf=8.22*
Cc1cccc(CNC(=O)c2ccc3c(c2)N(C)CCS3)c1 | 0.0 | 17.9* | i | i | 4.1 | -7.6 | -6.7 | -5.6
C[C@H](NC(=O)N1CCn2c1nc1ccccc12)C(=O)NCc1ccc(F)cc1 | 26.4 | -0.6 | 0.2 | -11.2 | 0.4 | 33.9 | nt | nt
CCn1c(C)nc2cc(C#N)ccc21 | 10.9 | -0.6 | 0.1 | 0.7 | 2.6 | -8.4 | nt | nt
C[C@H](CO)N1C[C@H](C)[C@H](CN(C)S(=O)(=O)c2ccc(Cl)cc2)OCc2cnnn2CCCC1=O | nt | -0.2 | -2.1 | -12.3 | nt | 0.9 | nt | nt
CC(C)=CCn1c2ccc(NC(=O)NCc3ccc(F)cc3)cc2c(=O)n1C | nt | 17.8* | i | i | nt | -20.8 | 3.3 | -0.7
COc1ccc(C(=O)Oc2ccc3ccc(=O)oc3c2)cc1OC | 1.7 | 14.0* | -340.4 | i | 0.1 | -35.7 | 196.6* | 193.0*
CCOc1ccc(-c2cnc3cccnn23)cc1 | nt | 10.8 | -40.5 | -181.2 | nt | -93.1 | nt | nt
Cc1ccc(NC(=O)N2CCc3ccccc32)cc1 | 3.2 | 0.4 | -1.1 | 2.1 | 0.5 | -109.9 | nt | nt
CC(C)CN1C(=O)c2ccc(NC(=O)c3cccs3)cc2C1=O | 14.6 | 12.9* | -103.8 | -270.5 | 0.0 | -87.6 | -15.5 | -13.5
CS(=O)(=O)N(CC(O)CON=C1c2ccccc2-c2ccccc21)c1ccc(F)cc1 (stereo unspecified) | -44.4 | -0.2 | 4.2 | 13.3 | -2.5 | 4.2 | nt | nt
Cc1c(O)ccc2c(CC(=O)N[C@@H](Cc3ccc(O)cc3)C(=O)O)cc(=O)oc12 | 0.7 | 39.5* | i | i | nt | 1.5 | 64.6* | 68.5*
CCNC(=O)Nc1ccc2c(c1)c(=O)n(C)n2CC=C(C)C | nt | 40.4* | i | i | nt | 14.9 | 32.7* | 31.2*
COc1cc(/C=C2\CC/C(=C\c3cc(OC)c(OC)c(OC)c3)C2=O)cc(OC)c1OC | -3.4 | -0.3 | 0.9 | -2.0 | -0.4 | -3.6 | nt | nt
SMILES | GASC-1 inh | KLK7 zymogen act | ADAM17 inh | ADAM10 inh | NR2E3 ag-1 | NR2E3 ag-2 | KLK7 act conf | EDANS-DABCYL int | others
O=C(NCc1ccccc1)NC(=O)c1ccc(Cl)cc1 | 0.1 | 0.3 | -2.4 | -15.1 | -0.5 | -9.2 | nt | nt
CCCCn1nnnc1C(c1cc2ccccc2o1)N1CCN(c2ncccc2C#N)CC1 (stereo unspecified) | nt | 0.2 | 3.6 | -3.5 | nt | -24.8 | nt | nt
CCCCCCC12C(=Cc3cc4c(cc31)OCCO4)c1cc(OC)c(OC)cc1C(CC(=O)OC)N2C(=O)OC (stereo unspecified) | nt | 17.3* | -189.3 | i | nt | nt | -5.0 | -16.5
COc1ccccc1OCC(=O)NCCc1nc2ccccc2[nH]1 | 7.9 | -0.1 | 3.7 | 0.0 | 1.9 | -5.1 | nt | nt
CN(Cc1cnc2nc(N)nc(N)c2n1)c1ccc(C(=O)N[C@@H](CCC(=O)O)C(=O)O)cc1 | -17.0 | 17.9* | -411.1 | i | 1.3 | 10.2 | -9.1 | -12.6
CC(=O)Nc1cccc(Nc2nc(-c3ccccc3)nc3ccccc23)c1 | nt | 18.9* | -13.6 | -45.2 | -2.7 | -15.8 | 3.5 | 7.8*
COCC(=O)Nc1ccc2c(c1)[C@H]1C[C@@H](CC(=O)NCC3CC3)O[C@H](CO)[C@H]1O2 | nt | -0.3 | -4.2 | -10.2 | nt | nt | nt | nt
N#CCC[C@H]1CC[C@]2(CCCN(C(=O)c3ccco3)C2)O1 | nt | -0.1 | -0.9 | -2.2 | nt | nt | nt | nt
Cc1ccc(C(=O)Oc2ccc3ccc(=O)oc3c2)cc1 | -9.4 | 40.6* | -103.2 | -248.3 | -0.2 | 6.4 | 110.8* | 107.4*
Cc1cccc(-c2cnc3cccnn23)c1 | nt | 34.4* | -243.4 | i | nt | -41.8 | 26.5* | 34.5*
CCOC(=O)COc1ccc2c(c1)C(=O)CC1(CCCCC1)O2 | -5.6 | 23.6* | -332.7 | i | -1.1 | 30.0 | 13.5* | 10.3* | EDANS interf=>69.5
COCCN(C(=O)Cc1cccs1)c1nnc(-c2ccncc2)s1 | -0.8 | 17.3* | -25.7 | -74.3 | -0.3 | -4.5 | 40.0* | 42.2*
